Assay results from different studies.
Compare with care: the assays were run in different laboratories. Values after ≈ are worked out from the molar mass of the structure shown.
Organism: Staphylococcus epidermidis

SMILES	effect on	method	strain	concentration	time	measurement	value
O=C(O)c1cn(C2CC2)c2cc(N3CCNCC3)c(F)cc2c1=O	microbial growth	broth dilution	ATCC12228			MIC	0.49 µg/mL
Cc1c(NC(=O)CC2=NC(=O)CS2)c(=O)n(-c2ccccc2)n1C	microbial killing	broth dilution				MBC	1 µg/mL (≈ 2.9 µM)
CC1(C)S[C@@H]2[C@H](NC(=O)[C@H](N)c3ccccc3)C(=O)N2[C@H]1C(=O)O	microbial growth	agar dilution	ATCC12228	26.93 µM		inhibition	100%
CC(C)Oc1c(NC(=O)c2ccc(NC(=O)[C@H](CC(N)=O)NC(=O)c3ccc(NC(=O)c4ccc(C#N)cn4)cc3)cc2)ccc(C(=O)Nc2ccc(C(=O)O)cc2)c1O	microbial growth		DSM28765			MIC	1 µg/mL
CN(C)[C@@H]1C(O)=C(C(N)=O)C(=O)[C@@]2(O)C(O)=C3C(=O)c4c(O)cccc4[C@@](C)(O)[C@H]3C[C@@H]12	microbial growth	broth dilution	12228			MIC	100 µM
CO[C@@H](C(N)=O)[C@H](NC(=O)c1ccc(NC(=O)c2ccc(C#N)cc2)cc1)C(=O)Nc1ccc(C(=O)Nc2ccc(C(=O)Nc3ccc(C(=O)O)cc3)c(O)c2OC(C)C)cc1	microbial growth		DSM28765			MIC	≤ 0.03 µg/mL
O=[N+]([O-])c1ccc2c(N=Nc3c(O)ccc4ccccc34)c(O)cc(S(=O)(=O)O)c2c1	microbial growth	broth dilution			24 h	MIC50	250 µM (≈ 110 µg/mL)
CCOC(=O)c1c(N)csc1-c1cn(-c2ccccc2)nc1-c1ccc(C)cc1	microbial killing	broth dilution				MBC	0.125 µg/mL (≈ 0.31 µM)
O=C(O)CN1C(=O)/C(=C/c2ccc(-c3ccc(N(c4ccccc4)c4ccccc4)cc3)c3ccccc23)SC1=S	microbial killing	broth dilution	ATCC12228			MBC	1000 µg/mL (≈ 1750 µM)
O=C(O)c1cn(C2CC2)c2cc(N3CCNCC3)c(F)cc2c1=O	microbial growth		DSM28765			MIC	0.25 µg/mL
O=C1NC(=S)S/C1=C\c1ccc(-c2ccc(N(c3ccccc3)c3ccccc3)cc2)c2ccccc12	microbial growth	broth dilution	ATCC12228			MIC	1000 µg/mL
O=C(O)c1cn(C2CC2)c2cc(N3CCNCC3)c(F)cc2c1=O	microbial killing	broth dilution				MBC	0.5 µg/mL (≈ 1.51 µM)
O=[N+]([O-])c1ccc2c(N=Nc3ccc4ccccc4c3O)c(O)cc(S(=O)(=O)O)c2c1	microbial growth	broth dilution			24 h	MIC50	31 µM (≈ 13.6 µg/mL)
O=C1NC(=S)N/C1=C\c1ccc(-c2ccc(N(c3ccccc3)c3ccccc3)cc2)cc1	microbial growth	broth dilution	ATCC12228			MIC	> 1000 µg/mL
